Results published in the EternaBench riboswitch data.

Test system: MS2 coat protein
Assay: apparent Kd, MS2 coat protein; higher = weaker binding; RNA-MaP array; FMN 200 µM where present
Procedure, shortened: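 Designs on Illumina sequencing-chip clusters, transcribed by stalled E. coli RNA polymerase, were exposed to SNAP-549-labelled MS2 coat protein in doubling steps from 0.7 or 1.5 nM up to 3 µM, without and then with constant ligand. The buffer held 100 mM Tris-HCl pH 7.5, 80 mM KCl, 4 mM MgCl2, BSA, DTT, yeast tRNA and Tween-20. Apparent Kd values are medians of filtered per-cluster binding-curve fits to green signal normalised to red-channel RNA signal and control-cluster median Fmax.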

[1] = designed as: ON switch for flavin mononucleotide, no ligand
[2] = ligand present: flavin mononucleotide, designed as: ON switch for flavin mononucleotide
[3] = designed as: OFF switch for flavin mononucleotide, no ligand
[4] = ligand present: flavin mononucleotide, designed as: OFF switch for flavin mononucleotide

Sequence	apparent Kd [1] [µM]	apparent Kd [2] [µM]	apparent Kd [3] [µM]	apparent Kd [4] [µM]
UUACUCAUGUAAGGAUAUGCAGCUGAAACGGCUGCAGAAGGUACUAUAAUACAUGAGGAUCACCCAUGUAAAAUAAAUAAAGUU	0.0241	0.0146	–	–
AACCAACAUGAGGAUCACCCAUGUCAACCCAAGCGAGGAUAUCCGAGAAUAACAAUGGGAGGAGAAGGCGCGACCU	0.0734	0.0556	–	–
AUACAUGAGGAUCACCCAUGUUACUGGGUCUUUUUAGAACGUAGAAGGAUGUUUUUAUAAAUAACAUAGGAUAUACAAUAUUGU	–	–	0.0596	0.0499
UGUGUCUGUAGAGGAUAUCCGGGCGUUCGGCUAGGAGAAGGCUGCAACACAUGAGGAUCACCCAUGUAGGUUGUGUCUCUCUAC	–	–	0.00505	0.00848
UAAUUGUGAGGAUAUCAGGUGUGCUAGCGUACUGGUACAUCUGAGAAGGCACAUGAGGAUCACCCAUGUUCCUU	–	–	0.0138	0.0376
CGGUAUCGACAGAAGGACGUAGCACAUGAGGAUCACCCAUGUCCGUAAUGUAGGAUAUGUACGGCCGAUCUCACGCAACACUAA	0.0371	0.013	–	–
ACAUACAUGACAUGACAUGAGGAUCACCCAUGUCCAUGUUACAAGGAUAUGUACAUGAAACAUGUACAGAAGGUGUAUUGGACU	–	–	0.0131	0.018
GUAUCCGCUGAGGAUAUAAACUCCCUUGAGGGUUUAGAAGGCAGCACAUGAGGAUCACCCAUGUGGUAAGUUUG	–	–	0.0171	0.0292
GUAGUGUAGUGAGGAUAUACGAGAUCGAUAGAUCGGCGAUCCAAUUAUACAUGAGGAUCACCCAUGUAGAAGGCACUUCACUAC	–	–	0.0101	0.0592
GAUUUUUCUGAGGAUAUUGCAUCACCCGAUCUAUAAGAAGGCAGAACAUGAGGAUCACCCAUGUGGGUUUCUAG	–	–	0.0221	0.0456
GCUACAUAUUUUAAGUUUGAUUAUCUAGAAGGUAGAUACAUGAGGAUCACCCAUGUUUAGAGUUCUAAGGAUAUAGUUUGUAGC	0.00612	0.00591	–	–
GUUUUACAUGAGGAUCACCCAUGUGAGGAUAUAUUGUUAUUUUUGAUAUUUUUUGGUGGUAGAAGGCGCGUGAU	–	–	0.0364	0.0327
CCGGAUACGGGUAGCCUGACAUGAGGAUCACCCAUGUGAUCCAAGGAUAUGGAUCCUAAUUGGAUCCAGAAGGUGGUUGGCUAC	0.682	0.369	–	–
UAAAUCUUGUAAGGAUAUACACGAGAUUCAAGUGUAGAAGGUACUUACAUGAGGAUCACCCAUGUAUACAUGGAUAUUAGAUAU	0.142	0.0389	–	–
AUACACUUAGUGAGGAUAUCGUUUUCUUUACGGAUCGAGAAGGCACAUGAGGAUCACCCAUGUUUGACGUGAAU	–	–	0.0214	0.0689
UUCCUACAUGAGGAUCACCCAUGUGAGGAUAUGCAUCGUAUUAUUCUCGUAUGUAGUAGCAGAAGGCGCAUUGG	–	–	0.0259	0.0896
AUAUGUAACUAGGAUAUCAGCAUACUUCAAUGUUGAGAAGGAGUUACAUGAGGAUCACCCAUGUAUCCAACAUG	–	–	0.0405	0.0286
UCGGCGCGAGGAUAUGCGGUUUGUGCUUUGGGCCCUGGCGUACAUGAGGAUCACCCAUGUAGAAGGCGCGUUGC	–	–	0.0194	0.02
CGUUAUGAUAGAGGAUAUGUAAUACAUGAGGAUCACCCAUGUCACAUGGACAUUGUUUCUAAUUUACAGAAGGCUAUCCUUUCG	–	–	0.0203	0.0163
UAGAUUUAUGUAGGAUAUACAUUUUGUACGUAUGUAGAAGGACAUGAGGAUCACCCAUGUAAAUAAAUAUUAAAUAUCAUAAUU	–	–	0.0505	0.0324
ACAGUCACAGUAACCUGUGGCCGUGAGGAUAUAUAUGGCUCGGAGCGGACAUGAGGAUCACCCAUGUAGAAGGCACGAACUAAA	–	–	0.00621	0.00709
UGUAAUGCUAUUGCAGAGGUUUAGAAGGAUAUACAUCGACAUGACCGUACAUGAGGAUCACCCAUGUAGAAGGUCUAACUUCGU	–	–	0.00561	0.00555
GCCGACCAGAAGUCGGUACGGAGGAGAAGGCGCCUCCUGGGUCCACAUGAGGAUCACCCAUGUGGCGAGGAUAUCCUCAGUUUU	–	–	0.0164	0.126
UUAAUUAAUUAAUUCGUCAAUUACAUGAGGAUCACCCAUGUAUAGGAUAUGCAGUGGAAUACACUGCAGAAGGAUACAAAGACG	–	–	0.0183	0.0214
AAGUUGACAGGAUAUACUUGGGCAACUUAUAUACUAAUAUAACAUGAGGAUCACCCAUGUAGAAGGGUCAGAAA	–	–	0.054	0.0725
GGGCCCGGAGGAUAUACAUGAGGAUCACCCAUGUACCCGGGUUUUAUUGGGCCCGGGUGUAGAAGGUUGGGCCC	–	–	0.0141	0.0133
CUUUUGUGAGGAUAUCAGUAGUAAAUAAAUAAUAUUACUACUGAGAAGGCACAUGAGGAUCACCCAUGUUCCUC	–	–	0.0426	0.253
AAAUUUAACGAAGGAUAUGGUGACAUGAGGAUCACCCAUGUUAAUUUUGUGAUCUUGUUUAAGUUCCAGAAGGUCGUAUACAUA	–	–	0.21	0.6
